# Reference: ChEMBL document CHEMBL1154727, “Cytotoxic activity of 3-(5-phenyl-3H-[1,2,4]dithiazol-3-yl)chromen-4-ones and 4-oxo-4H-chromene-3-carbothioic acid N-phenylamides” (Eur J Med Chem, 2010)
# Experiments:
# [1] = system: IMR-32; experiment: Growth inhibition of human IMR32 cells at 100 uM after 48 hrs by sulforhodamine B assay; assay type: functional; conditions: IMR-32, 48 h, read-out: GI
# How it was run: (§1)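 Cells kept in RPMI-1640 with 10% FBS, penicillin and streptomycin; trypan blue viability check beforehand. Seeded at 1 × 10^4 cells/well, 24 h at 37 °C, 5% CO2, then treated in quadruplicate for 48 h. Compounds diluted in medium with 50 µg/ml gentamycin; single test level 100 µM. TCA fixation at 4 °C for 1 h, SRB stain, Tris pH 10.5 solubilization, OD 540 nm. IC50 taken as the mean from dose-response curves.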
# [2] = system: PC-3; experiment: Growth inhibition of human PC3 cells at 100 uM after 48 hrs by sulforhodamine B assay; assay type: functional; conditions: PC-3, 48 h, read-out: GI; how it was run: as §1
# [3] = system: A549; experiment: Growth inhibition of human A549 cells at 100 uM after 48 hrs by sulforhodamine B assay; assay type: functional; conditions: A549, 48 h, read-out: GI; how it was run: as §1
# [4] = system: HEp-2; experiment: Growth inhibition of human Hep2 cells after 48 hrs by sulforhodamine B assay; assay type: functional, cell-based; conditions: HEp-2, 48 h; how it was run: as §1
# [5] = system: COLO 205; experiment: Growth inhibition of human COLO205 cells after 48 hrs by sulforhodamine B assay; assay type: functional, cell-based; conditions: COLO 205, 48 h; how it was run: as §1
# [6] = system: COLO 205; experiment: Growth inhibition of human COLO205 cells at 100 uM after 48 hrs by sulforhodamine B assay; assay type: functional; conditions: COLO 205, 48 h, read-out: GI; how it was run: as §1
# [7] = system: A549; experiment: Growth inhibition of human A549 cells after 48 hrs by sulforhodamine B assay; assay type: functional, cell-based; conditions: A549, 48 h; how it was run: as §1
# [8] = system: OVCAR-5 (human); experiment: Growth inhibition of human OVCAR-5 cells at 100 uM after 48 hrs by sulforhodamine B assay; conditions: OVCAR-5, 48 h, read-out: GI
# [9] = system: HEp-2; experiment: Growth inhibition of human Hep2 cells at 100 uM after 48 hrs by sulforhodamine B assay; assay type: functional; conditions: HEp-2, 48 h, read-out: GI; how it was run: as §1
# [10] = system: OVCAR-5 (human); experiment: Growth inhibition of human OVCAR-5 cells after 48 hrs by sulforhodamine B assay; conditions: OVCAR-5, 48 h
# [11] = system: PC-3; experiment: Growth inhibition of human PC3 cells after 48 hrs by sulforhodamine B assay; assay type: functional, cell-based; conditions: PC-3, 48 h; how it was run: as §1
# [12] = system: IMR-32; experiment: Growth inhibition of human IMR32 cells after 48 hrs by sulforhodamine B assay; assay type: functional, cell-based; conditions: IMR-32, 48 h; how it was run: as §1
# [13] = system: COLO 205; experiment: Growth inhibition of human COLO205 cells at 20 uM after 48 hrs by sulforhodamine B assay; assay type: functional; conditions: COLO 205, 48 h, read-out: GI
# How it was run: (§2)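 Cells kept in RPMI-1640 with 10% FBS, penicillin and streptomycin; viability checked by trypan blue before use. Seeded at 1 × 10^4 cells/well, 24 h at 37 °C in 5% CO2, then compound (diluted in medium with gentamycin) added in quadruplicate for 48 h. Cells fixed with cold 50% TCA at 4 °C for 1 h, stained with 0.4% SRB, dye dissolved in 10 mM Tris pH 10.5, OD read at 540 nm.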
# [14] = system: PC-3; experiment: Growth inhibition of human PC3 cells at 20 uM after 48 hrs by sulforhodamine B assay; assay type: functional; conditions: PC-3, 48 h, read-out: GI; how it was run: as §2
# [15] = system: OVCAR-3; experiment: Growth inhibition of human OVCAR-3 cells at 20 uM after 48 hrs by sulforhodamine B assay; assay type: functional; conditions: OVCAR-3, 48 h, read-out: GI; how it was run: as §2
# [16] = system: PC-3; experiment: Growth inhibition of human PC3 cells at 10 uM after 48 hrs by sulforhodamine B assay; assay type: functional; conditions: PC-3, 48 h, read-out: GI
# How it was run: (§3)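 Cells grown in RPMI-1640 with 10% FBS and antibiotics, plated at 1 × 10^4 cells/well for 24 h at 37 °C, 5% CO2. Agents diluted in gentamycin-containing medium, then added in quadruplicate for 48 h. Cells fixed with cold TCA at 4 °C for 1 h, stained with 0.4% SRB, and dye dissolved in 10 mM Tris pH 10.5; absorbance read at 540 nm.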
# [17] = system: COLO 205; experiment: Growth inhibition of human COLO205 cells at 10 uM after 48 hrs by sulforhodamine B assay; assay type: functional; conditions: COLO 205, 48 h, read-out: GI; how it was run: as §3
# [18] = system: OVCAR-5 (human); experiment: Growth inhibition of human OVCAR-5 cells at 10 uM after 48 hrs by sulforhodamine B assay; conditions: OVCAR-5, 48 h, read-out: GI
# [19] = system: IMR-32; experiment: Growth inhibition of human IMR32 cells at 10 uM after 48 hrs by sulforhodamine B assay; assay type: functional; conditions: IMR-32, 48 h, read-out: GI; how it was run: as §3
# [20] = system: A549; experiment: Growth inhibition of human A549 cells at 10 uM after 48 hrs by sulforhodamine B assay; assay type: functional; conditions: A549, 48 h, read-out: GI; how it was run: as §3
# [21] = system: HEp-2; experiment: Growth inhibition of human Hep2 cells at 10 uM after 48 hrs by sulforhodamine B assay; assay type: functional; conditions: HEp-2, 48 h, read-out: GI; how it was run: as §3
SMILES,inhibition of growth at 100 µM [1] [%],inhibition of growth at 100 µM [2] [%],inhibition of growth at 100 µM [3] [%],IC50 [4] [µM],IC50 [5] [µM],inhibition of growth at 100 µM [6] [%],IC50 [7] [µM],inhibition of growth at 100 µM [8] [%],inhibition of growth at 100 µM [9] [%],IC50 [10] [µM],IC50 [11] [µM],IC50 [12] [µM],also measured
O=c1c(C2N=C(c3ccccc3)SS2)coc2ccccc12 (stereo unspecified),82,23,42,> 100,> 100,18,> 100,11,48,> 100,> 100,16.5,
O=c1c(C(=S)Nc2ccccc2)coc2cc(Cl)c(Cl)cc12,18,16,3,> 100,> 100,16,71.2,2,4,> 100,95.4,89.9,
Cc1ccc2occ(C3N=C(c4ccccc4)SS3)c(=O)c2c1 (stereo unspecified),53,40,67,> 100,> 100,32,66.5,54,43,93.7,> 100,70.7,
O=c1c(C2N=C(c3ccccc3)SS2)coc2ccc(F)cc12 (stereo unspecified),75,32,55,98.6,> 100,37,91.1,27,51,> 100,> 100,14.6,
O=c1c(C2N=C(c3ccccc3)SS2)coc2cc(Cl)c(F)cc12 (stereo unspecified),80,76,57,97.6,> 100,45,93.5,75,52,61.7,56.9,56.8,
O=c1c(C(=S)Nc2ccccc2)coc2ccccc12,53,63,79,> 100,72.6,71,52.8,58,32,86.4,60.6,95.8,
O=c1c(C(=S)Nc2ccccc2)coc2ccc(F)cc12,59,45,70,> 100,> 100,26,71.9,49,32,> 100,> 100,89.8,
O=c1c(C(=S)Nc2ccccc2)coc2cc(Cl)ccc12,56,55,66,> 100,> 100,38,63.6,47,41,> 100,90.8,92.7,
O=c1c(C2N=C(c3ccccc3)SS2)coc2ccc(Cl)cc12 (stereo unspecified),92,62,73,74.9,> 100,12,71.3,71,69,66.5,52.7,10,
O=c1c(C2N=C(c3ccccc3)SS2)coc2cc(Cl)c(Cl)cc12 (stereo unspecified),77,70,52,98,> 100,50,95,68,51,65.2,60,58,
O=c1c(C2N=C(c3ccccc3)SS2)coc2cc(Cl)ccc12 (stereo unspecified),53,81,76,> 100,76.7,57,57.5,91,31,10.5,38.4,95.1,
O=c1[nH]cc(F)c(=O)[nH]1 [FLUOROURACIL],,,,,21,,,,,,,,inhibition of growth at 20 µM [13]: 12%; inhibition of growth at 20 µM [14]: 20%; inhibition of growth at 20 µM [15]: 26%
CO[C@@]12[C@H](COC(N)=O)C3=C(C(=O)C(C)=C(N)C3=O)N1C[C@@H]1N[C@@H]12 [MITOMYCIN],,,,1.5,,,,,,,1.5,,inhibition of growth at 10 µM [16]: 41%; inhibition of growth at 10 µM [17]: 44%; inhibition of growth at 10 µM [18]: 65%
CC(=O)O[C@H]1C(=O)[C@@]2(C)[C@H]([C@H](OC(=O)c3ccccc3)[C@]3(O)C[C@H](OC(=O)[C@H](O)[C@@H](NC(=O)c4ccccc4)c4ccccc4)C(C)=C1C3(C)C)[C@]1(OC(C)=O)CO[C@@H]1C[C@@H]2O [PACLITAXEL],,,,,,,2.7,,,2.7,,,inhibition of growth at 10 µM [19]: 45%; inhibition of growth at 10 µM [20]: 67%; inhibition of growth at 10 µM [21]: 55%
